Consider 37 compounds from ChEMBL document CHEMBL1156166, “Structural development studies of anti-hepatitis C virus agents with a phenanthridinone skeleton” (Bioorg Med Chem, 2010).

Activity calls are given as the source filed them. The calls are words filed in the database; no cut-off is given here. Where only a bound is given, the exact number is not on record here.

Series [1] can be described thus: Selectivity index, CC50 for human NNC2 cells to IC50 for Hepatitis C virus. It is filed as functional.
A short description of series [2]: Cytotoxicity against human NNC2 cells assessed as decrease in GAPDH RNA level after 3 days by RT-PCR. The format is cell-based. The settings on record: for CC50 at 72 h: NNC2 cells; for CC50: nnc2, 72 h. In outline:
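NNC #2 cells carrying full-genomic HCV RNA replicons were grown in high-glucose DMEM with 10% FBS and 1 mg/mL G418. Cells were seeded at 5 × 10⁴ cells/mL and cultured 24 h at 37 °C. Medium was then replaced with DMEM/10% FBS containing graded compound concentrations for 3 days. HCV RNA and GAPDH RNA were quantified by real-time RT-PCR. EC50 and CC50 are the concentrations lowering each RNA to 50% of control.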

Series [3] deals with Hepatitis C virus. Description: Antiviral activity against HCV in human NNC2 cells assessed as inhibition of viral RNA replication after 3 days by RT-PCR analysis.
A short description of series [4]: Cytotoxicity against human NNC2 cells assessed as decrease in GAPDH RNA level at 10 uM after 3 days by RT-PCR. It is filed as cell-based. The note with it: for inhibition (INH): nnc2, 72 h, 10 µM; for cytotoxicity at 72 h, 10 µM: NNC2 cells, read-out: INH.
Series [5] relates to Hepatitis C virus. Put plainly: Antiviral activity against HCV in human NNC2 cells assessed as inhibition of viral RNA replication at 10 uM after 3 days by RT-PCR analysis. The note with it: Hepacivirus hominis.
In series [6] the test system is Hepatitis C virus. Description: Antiviral activity against HCV in human NNC2 cells assessed as inhibition of viral RNA replication at 10 uM after […] by RT-PCR analysis. It is filed as functional, Hepacivirus hominis.
Where [7] appears, read: Hepatitis C virus, NNC2, 3 days, read-out: EC50.

In general, CC50 refers to the concentration giving 50% cytotoxicity. The EC50 is the concentration that produces a half-maximal response. On to `CCCCn1c(=O)c2cc3ccccc3cc2c2ccccc21`, for which, in series [1], the “Selectivity Index” value is more than 3.64. In series [2], the CC50 at 72 h was more than 40 µM. The EC50 in series [3] (setting [7]) came to 11 µM.

With `CC1(C)CCC(C)(C)c2cc3c(cc21)c1ccccc1c(=O)n3CC1CCCCC1`, in series [2], the CC50 result is “Not Active”. Moreover, the EC50 entry in series [3] (nnc2) is given as “Not Active”.

As a reminder, the inhibition is the share of the control response that was lost under treatment. `CCCCn1c(=O)c2ccc(C)cc2c2ccccc21`: the “inhibition (INH)” value in series [4] is “Not Active”. Besides, in series [5], the inhibition entry is “inactive”.

For `CCCCn1c(=O)c2ccccc2c2cc(C(C)O)ccc21` (stereo not given), the CC50 at 72 h in series [2] is 51.4 µM. Also, the EC50 in series [3] (setting [7]) worked out at 21.8 µM.

For the compound `CCCCn1c(=O)c2ccccc2c2cc(C(O)(C(F)(F)F)C(F)(F)F)ccc21`, the CC50 at 72 h in series [2] was 12.5 µM. Further, in series [3] (setting [7]), the EC50 was determined as 3.7 µM.

Turning to `CCCCn1c(=O)c2cccc(C)c2c2ccccc21`, the cytotoxicity at 72 h, 10 µM in series [4] worked out at 94.9%. The inhibition result in series [5] is “inactive”.

As to `O=c1c2ccccc2c2cc(C(O)(C(F)(F)F)C(F)(F)F)ccc2n1CC(F)(F)F`, in series [2], the CC50 at 72 h was 30.3 µM. The EC50 in series [3] (setting [7]) came out at 24.8 µM.

`CCCCn1c(=O)c2ccccc2c2cc(CO)ccc21`: the CC50 at 72 h in series [2] was more than 50 µM. Moreover, the EC50 in series [3] (setting [7]) stood at 21.5 µM.

In the case of `CCCCn1c(=O)c2ccccc2c2cc(CCc3ccccc3)ccc21`, in series [2], the CC50 at 72 h was determined as 24.1 µM. Also, the EC50 in series [3] (setting [7]) is 21 µM.

As for `CCCCn1c(=O)c2ccccc2c2cc(C(C)C)ccc21`, the CC50 at 72 h in series [2] came to 29.7 µM. Also, the EC50 in series [3] (setting [7]) was 16.2 µM.

On to `CCCCn1c(=O)c2ccccc2c2cc(O)ccc21`, for which the CC50 at 72 h in series [2] came to 43.7 µM. In addition, in series [3] (setting [7]), the EC50 was determined as 37.9 µM.

As to `CCCCn1c(=O)c2ccccc2c2c3ccccc3ccc21`, the CC50 at 72 h in series [2] was found to be 44.5 µM. For the same compound, the EC50 in series [3] (setting [7]) is 29.1 µM.

As for `CCCCn1c(=O)c2c(C)cccc2c2ccccc21`, the “inhibition (INH)” value in series [4] is on record as “Not Active”. Also, the inhibition entry in series [5] was “inactive”.

Consider `CCCCn1c(=O)c2ccccc2c2ccc3ccccc3c21`, for which, in series [2], the 50% cytotoxic concentration (CC50) at 72 h amounted to 24.3 µM. In series [3] (setting [7]), the EC50 was 19.5 µM.

As to `CCCCn1c(=O)c2ccccc2c2cccc(C)c21`, the “inhibition (INH)” value in series [4] is given as “Not Active”. For the same compound, in series [5], the inhibition entry is “inactive”.

Take `CCCCn1c(=O)c2ccc3ccccc3c2c2ccccc21`: the CC50 at 72 h in series [2] is 31.4 µM. The EC50 in series [3] (setting [7]) is more than 31.4 µM.

As to `CCn1c(=O)c2ccccc2c2cc(C(O)(C(F)(F)F)C(F)(F)F)ccc21`, the CC50 at 72 h in series [2] is more than 40 µM. Moreover, the EC50 in series [3] (setting [7]) worked out at 14.1 µM.

Take `CCCCn1c(=O)c2ccccc2c2cc3ccccc3cc21`: the “Selectivity Index” value in series [1] came to 1.97. Further, the 50% cytotoxic concentration (CC50) at 72 h in series [2] was found to be 6.3 µM. Further, the EC50 in series [3] (setting [7]) worked out at 3.2 µM.

In the case of `CC1(C)CCC(C)(C)c2cc3c(cc21)c1ccccc1c(=O)n3Cc1ccccc1`, the CC50 at 72 h in series [2] is 31.8 µM. Also, the concentration for a half-maximal effect (EC50) in series [3] (setting [7]) was found to be 21.2 µM.

`CCCCn1c(=O)c2ccccc2c2cc(C(C)(C)C)ccc21`: the CC50 at 72 h in series [2] is 24.9 µM. Also, the EC50 in series [3] (setting [7]) amounted to 10.6 µM.

On to `CCCCn1c(=O)c2ccccc2c2cc3c(cc21)C(C)(C)CCC3(C)C`, for which the CC50 at 72 h in series [2] is 27.3 µM. Besides, the EC50 in series [3] (setting [7]) turned out to be 18.7 µM.

Regarding `CCCCn1c(=O)c2ccccc2c2cc(CC)ccc21`, the CC50 at 72 h in series [2] turned out to be 40.5 µM. Besides, in series [3] (setting [7]), the EC50 was found to be 34.7 µM.

With `CCCCn1c(=O)c2ccccc2c2ccccc21`, the CC50 at 72 h in series [2] worked out at 58.3 µM. In series [4], the “inhibition (INH)” value is “Not Active”. The inhibition entry in series [5] was “inactive”. Also, the EC50 in series [3] (setting [7]) is more than 58.3 µM.

`CCCCn1c(=O)c2cc(C)ccc2c2ccccc21`: the cytotoxicity at 72 h, 10 µM in series [4] was 88.8%. In series [6], the inhibition at 10 µM turned out to be 87%.

For `CCCCn1c(=O)c2ccccc2c2cc(C)ccc21`, the CC50 at 72 h in series [2] is 38.4 µM. Moreover, the cytotoxicity at 72 h, 10 µM in series [4] stood at 98.5%. Further, the inhibition at 10 µM in series [6] is 42%. For the same compound, in series [3] (setting [7]), the EC50 came to 35.8 µM.

On to `O=c1c2ccccc2c2cc(C(O)(C(F)(F)F)C(F)(F)F)ccc2n1CC1CCCCC1`, for which, in series [2], the CC50 at 72 h came to 14.4 µM. Besides, the EC50 in series [3] (setting [7]) amounted to 6.7 µM.

As to `O=c1c2ccccc2c2cc(C(O)(C(F)(F)F)C(F)(F)F)ccc2n1Cc1ccccc1`, in series [2], the CC50 at 72 h was 18.2 µM. In series [3] (setting [7]), the EC50 was found to be 7.7 µM.

Take `CCCCn1c(=O)c2cc3c(cc2c2ccccc21)C(C)(C)CCC3(C)C`: in series [2], the CC50 entry is recorded as “Not Active”. Besides, the EC50 entry in series [3] (nnc2) is given as “Not Active”.

Regarding `CCCCCCn1c(=O)c2ccccc2c2cc(C(O)(C(F)(F)F)C(F)(F)F)ccc21`, the CC50 at 72 h in series [2] was 12.2 µM. Besides, in series [3] (setting [7]), the EC50 was 4.8 µM.

In the case of `CC1(C)CCC(C)(C)c2cc3c(cc21)[nH]c(=O)c1ccccc13`, the CC50 result in series [2] was “Not Active”. Moreover, the 50% effective concentration (EC50) result in series [3] (nnc2) is recorded as “Not Active”.

As to `CCCCn1c(=O)c2ccccc2c2ccc(C)cc21`, the cytotoxicity at 72 h, 10 µM in series [4] amounted to 70.7%. Besides, in series [5], the inhibition result was “inactive”.

For the compound `CCCCn1c(=O)c2ccccc2c2cc(C(F)(F)F)ccc21`, in series [2], the CC50 at 72 h was more than 50 µM. In addition, the concentration for a half-maximal effect (EC50) in series [3] (setting [7]) is more than 50 µM.

Regarding `CCCCn1c(=O)c2c3ccccc3ccc2c2ccccc21`, the CC50 at 72 h in series [2] was more than 40 µM. For the same compound, the EC50 in series [3] (setting [7]) amounted to 29.9 µM.

On to `CCCCCCCCCn1c(=O)c2ccccc2c2cc(C(O)(C(F)(F)F)C(F)(F)F)ccc21`, for which the CC50 at 72 h in series [2] was 10.2 µM. Further, the EC50 in series [3] (setting [7]) was found to be 8.3 µM.

On to `CCCCn1c(=O)c2ccccc2c2cc(F)ccc21`, for which, in series [2], the CC50 at 72 h is more than 50 µM. Further, the EC50 in series [3] (setting [7]) is more than 50 µM.

As to `CCCCn1c(=O)c2ccccc2c2cc(C(C)=O)ccc21`, the CC50 at 72 h in series [2] turned out to be 27.3 µM. In addition, the EC50 in series [3] (setting [7]) was 18.7 µM.

In the case of `CCCCn1c(=O)c2ccccc2c2c(C)cccc21`, in series [4], the cytotoxicity at 72 h, 10 µM was 85.2%. The inhibition entry in series [5] was “inactive”.
